Test results as given in ChEMBL document CHEMBL1129988, “4-substituted cubylcarbinylamines: a new class of mechanism-based monoamine oxidase B inactivators” (J Med Chem, 1997).

Columns and labels:
[1] = substrate: NCC12C3C4C1C1C2C3C41c1ccccc1; experiment: (§1) Michaelis-Menten constant was determined against mitochondrial Monoamine oxidase B
Outline: (§2)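 K_m and k_cat against MAO B were obtained by measuring hydrogen peroxide formed over time with the amine as substrate.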

[2] = substrate: NCC12C3C4C1C1C2C3C41C1CC1; experiment: as §1; outline: as §2
[3] = substrate: NCC12C3C4C5C3C1C5C42; experiment: as §1; outline: as §2

B1: Amine oxidase [flavin-containing] B (Bos taurus) (protein)
chain: MSSKCDVVVVGGGISGMAAAKLLHDSGLNVIVLEARDRVGGRTYTLRNQKVKYVDLGGSYVGPTQNHILRLSKELGLETYKVNEVERLIHHTKGKSYPFRGSFPSVWNPITYLDHNNLWRTMDDMGREIPSDAPWKAPLAEQWDLMTMKELLDKICWTESSKQLAILFVNLCVTAEIHEVSALWFLWYVKQCGGTTRIFSTSNGGQERKFVGGSGQVSERIMDLLGDRVKLERPVIHIDQTGENVLVETLNHELYEAKYVISAVPPVLGMKIHFNPPLPMMRNQLITRVPLGSVIKSIVYYKEPFWRNMDYCGSMIIEGEEAPVAYALDDTKPDGSYPAIIGFILAHKARKLARLTKEERLKKLCDLYAKVLGSQEALHPVHYEEKNWCEEQYSGGCYTSYFPPGIMTQYGRVLRQPVGRIYFAGTETATHWSGYMEGAVEAGERAAREILHAMGKIPEDEIWLPEPESVDVPAKPITTTFLQRHLPSVPGLLKLIGLTTIFSATALGFLAHKRGLLVRI
In the case of B1, the Km [1] is reported as 1010 µM, the kcat [1] is reported as 3.47 s⁻¹ and the kcat/Km [1] is reported as 3500 M⁻¹ s⁻¹. For the same protein, the Km [2] was 1540 µM, the kcat [2] was 2.5 s⁻¹ and the kcat/Km [2] was 1670 M⁻¹ s⁻¹. It also gave a Km [3] of 140 µM, a kcat [3] of 0.0833 s⁻¹ and a kcat/Km [3] of 600 M⁻¹ s⁻¹.
